Measured values taken from ChEMBL document CHEMBL1152300, “Ligand specificity of constitutive androstane receptor as probed by induced-fit docking and mutagenesis” (J Med Chem, 2008).

Key:
[1] = molecular target: Nuclear receptor subfamily 1 group I member 3 (Mus musculus, UniProt O35627, N175A); assay: Decrease in mouse CAR N175A mutant activation expressed in HEK293 cells at 10 uM by mammalian one-hybrid assay; assay type: cell-based; conditions: read-out: Activity
How it was run: (§1)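 GAL4-DBD fused to mouse CAR LBD (residues 118-358), wild-type or point mutant, cotransfected with UASx4-tk-luc reporter and pCMVβ into HEK293 cells. Cells were exposed to final 1 µM, 2 µM or 10 µM test chemical, or 0.1% v/v DMSO, for 24 h after transfection. Luciferase was normalized to β-galactosidase and set against empty GAL4 vector (=1.0). Mean ± standard deviation, three independent experiments.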

[2] = molecular target: T1, Nuclear receptor subfamily 1 group I member 3 (Mus musculus, UniProt O35627, L253F); assay: Decrease in mouse CAR L253F mutant activation expressed in HEK293 cells at 10 uM by mammalian one-hybrid assay; assay type: cell-based; conditions: read-out: Activity; how it was run: as §1
T1 sequence (O35627 whole entry L253F): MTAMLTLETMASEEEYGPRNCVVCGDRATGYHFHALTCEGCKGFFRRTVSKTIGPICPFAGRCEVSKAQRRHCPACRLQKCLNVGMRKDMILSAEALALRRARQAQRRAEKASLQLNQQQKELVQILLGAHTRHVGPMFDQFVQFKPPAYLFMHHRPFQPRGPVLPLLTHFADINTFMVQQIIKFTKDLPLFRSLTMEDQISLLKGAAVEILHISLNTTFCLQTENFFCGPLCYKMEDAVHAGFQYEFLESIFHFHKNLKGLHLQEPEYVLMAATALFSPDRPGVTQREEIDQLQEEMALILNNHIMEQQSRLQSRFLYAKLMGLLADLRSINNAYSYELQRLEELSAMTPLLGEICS

[3] = molecular target: T2, Nuclear receptor subfamily 1 group I member 3 (Mus musculus, UniProt O35627, L212A); assay: Effect on steroid receptor co-activator 1 binding to mouse CAR L212A mutant […] at 10 uM by yeast two-hybrid assay; assay type: cell-based; conditions: read-out: Activity
T2 sequence (O35627 whole entry L212A, the tested form may be a part): as the sequence (O35627 whole entry L253F) above, with L212A, F253L counted along it
How it was run: (§2)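 Yeast two-hybrid assay. Yeast co-expressing wild-type or mutant mouse CAR LBD and the SRC-1 partner were selected on SD plates lacking leucine and tryptophan. Random colonies were pooled and amplified, then treated with DMSO or test chemical for 3.5 h. β-galactosidase activity was normalized to cell density and set relative to wild-type mCAR + SRC-1 with DMSO (=100). Mean ± standard deviation of two determinations, each in triplicate.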

[4] = molecular target: T1, Nuclear receptor subfamily 1 group I member 3; assay: Effect on nuclear co-repressor receptor binding to mouse CAR L253F mutant […] at 10 uM by yeast two-hybrid assay; assay type: cell-based; conditions: read-out: Activity
How it was run: (§3)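 Yeast expressing wild-type or mutant mouse CAR LBD plus NCoR, selected on SD plates lacking leucine and tryptophan. Pooled colonies treated with DMSO or compound for 3.5 h. β-Galactosidase activity normalized to cell density. Reference is 10 µM androstenol (=100). Mean ± SD of two independent determinations, each in triplicate.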

[5] = molecular target: Nuclear receptor subfamily 1 group I member 3 (Mus musculus, UniProt O35627, Y336A); assay: Decrease in steroid receptor coactivator 1 binding to mouse CAR Y336A mutant […] at 10 uM by yeast two-hybrid assay; assay type: cell-based; conditions: read-out: Activity
Chain of Nuclear receptor subfamily 1 group I member 3 (Mus musculus, UniProt O35627, Y336A) (O35627 whole entry Y336A): as the sequence (O35627 whole entry L253F) above, with F253L, Y336A counted along it
How it was run: as §3, with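 “SRC-1,” for “NCoR,”, “wild-type CAR + SRC-1 with DMSO” for “10 µM androstenol”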

[6] = molecular target: T3, Nuclear receptor subfamily 1 group I member 3 (Mus musculus, UniProt O35627); assay: Activation of mouse CAR; how it was run: as §1
T3 sequence (O35627 whole entry): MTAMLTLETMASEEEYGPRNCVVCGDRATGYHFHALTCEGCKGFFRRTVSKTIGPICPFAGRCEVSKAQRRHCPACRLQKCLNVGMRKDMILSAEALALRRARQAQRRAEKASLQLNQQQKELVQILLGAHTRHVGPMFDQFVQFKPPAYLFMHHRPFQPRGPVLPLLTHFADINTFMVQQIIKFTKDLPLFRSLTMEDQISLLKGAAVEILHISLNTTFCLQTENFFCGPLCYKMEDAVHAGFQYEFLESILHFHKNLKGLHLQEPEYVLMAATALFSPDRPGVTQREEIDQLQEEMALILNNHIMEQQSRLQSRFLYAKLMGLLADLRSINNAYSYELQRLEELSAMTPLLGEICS

[7] = molecular target: T4, Nuclear receptor subfamily 1 group I member 3 (Mus musculus, UniProt O35627, H213A); conditions: HEK293, mouse, read-out: Activity
T4 sequence (O35627 whole entry H213A): as the sequence (O35627 whole entry L253F) above, with H213A, F253L counted along it

[8] = molecular target: Nuclear receptor subfamily 1 group I member 3 (Mus musculus, UniProt O35627, T350M); conditions: HEK293, mouse, read-out: Activity
Chain of Nuclear receptor subfamily 1 group I member 3 (Mus musculus, UniProt O35627, T350M) (O35627 whole entry T350M): as the sequence (O35627 whole entry L253F) above, with F253L, T350M counted along it

[9] = molecular target: T5, Nuclear receptor subfamily 1 group I member 3 (Mus musculus, UniProt O35627, F171L); conditions: HEK293, mouse
T5 sequence (O35627 whole entry F171L): as the sequence (O35627 whole entry L253F) above, with F171L, F253L counted along it

[10] = molecular target: T5, Nuclear receptor subfamily 1 group I member 3; assay: Decrease in nuclear co-repressor receptor binding to mouse CAR F171L mutant […] at 10 uM by yeast two-hybrid assay; assay type: cell-based; design: scale not given: the % may be the effect or the level left; how it was run: as §3
[11] = molecular target: T5, Nuclear receptor subfamily 1 group I member 3; assay: Enhancement of steroid receptor coactivator 1 binding to mouse CAR F171L mutant […] at 10 uM by yeast two-hybrid assay; assay type: cell-based; how it was run: as §2
[12] = molecular target: T2, Nuclear receptor subfamily 1 group I member 3; assay: Enhancement of steroid receptor co-activator 1 binding to mouse CAR L212A mutant […] at 10 uM by yeast two-hybrid assay; assay type: cell-based
[13] = molecular target: T6, mouse CAR (NR1I3), wild type (Mus musculus, UniProt O35627); assay: Activation of wild type mouse CAR expressed in HEK293 cells at 1 uM by mammalian one-hybrid assay; assay type: cell-based; conditions: HEK293 cells expressing wild type mouse CAR, read-out: FC
T6 sequence (O35627 whole entry): T3 sequence (O35627 whole entry)
How it was run: (§4)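 GAL4 DBD fused to mouse CAR LBD (residues 118-358), wild type or point mutant, cotransfected with UASx4-tk-luc reporter and pCMVβ into HEK293 cells. Cells cultured with DMSO (0.1% v/v) or compound (final 1, 2 or 10 µM). Lysed 24 h post-transfection. Luciferase normalized to β-galactosidase, expressed relative to empty GAL4 vector (=1.0). Mean ± SD, three independent experiments.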

[14] = molecular target: T6, mouse CAR (NR1I3), wild type; assay: Activation of wild type mouse CAR expressed in HEK293 cells at 10 uM by mammalian one-hybrid assay; assay type: cell-based; conditions: HEK293 cells expressing wild type mouse CAR, read-out: FC; how it was run: as §4
[15] = molecular target: Nuclear receptor subfamily 1 group I member 3 (Mus musculus, UniProt O35627, S251L); conditions: HEK293, mouse, read-out: Activity
Chain of Nuclear receptor subfamily 1 group I member 3 (Mus musculus, UniProt O35627, S251L) (O35627 whole entry S251L): as the sequence (O35627 whole entry L253F) above, with S251L, F253L counted along it

[16] = molecular target: Nuclear receptor subfamily 1 group I member 3 (Mus musculus, UniProt O35627, T350A); conditions: HEK293, mouse, read-out: Activity
Chain of Nuclear receptor subfamily 1 group I member 3 (Mus musculus, UniProt O35627, T350A) (O35627 whole entry T350A): as the sequence (O35627 whole entry L253F) above, with F253L, T350A counted along it

[17] = molecular target: T1, Nuclear receptor subfamily 1 group I member 3; conditions: HEK293, mouse, read-out: Activity
[18] = molecular target: T5, Nuclear receptor subfamily 1 group I member 3; assay: Decrease in mouse CAR F171L mutant activation expressed in HEK293 cells at 10 uM by mammalian one-hybrid assay; assay type: cell-based; conditions: read-out: Activity; how it was run: as §4
[19] = molecular target: T4, Nuclear receptor subfamily 1 group I member 3; conditions: HEK293, mouse, read-out: Activity; remark: listed apart in the source
[20] = molecular target: T3, Nuclear receptor subfamily 1 group I member 3; assay: Activation of wild type mouse CAR expressed in HEK293 cells at 2 uM by mammalian one-hybrid assay; assay type: cell-based; conditions: hek293, 2 µM; how it was run: as §1

Chain of Nuclear receptor subfamily 1 group I member 3 (Mus musculus, UniProt O35627, N175A) (O35627 whole entry N175A, the tested form may be a part): as the sequence (O35627 whole entry L253F) above, with N175A, F253L counted along it

inhibition at 10 µM [1] [%] | inhibition at 10 µM [2] [%] | Activity [6] | inhibition at 10 µM [7] [%] | inhibition at 10 µM [8] [%] | SMILES | activity at 10 µM [3] [%] | activity at 10 µM [4] [%] | inhibition at 10 µM [5] [%] | activity at 10 µM [9] [%] | Activity [10] | Activity [11] | Activity [12] | fold induction at 1 µM [13] | fold induction at 10 µM [14] | inhibition at 10 µM [15] [%] | inhibition at 10 µM [16] [%] | inhibition at 10 µM [17] [%] | inhibition at 10 µM [18] [%] | inhibition at 10 µM [19] [%] | Activity [20] [%]
< 50 | < 50 | Active | 50 | 50 | COc1ccc(C(=O)CCCc2ccccc2)cc1 | < 50 | < 50 | ≥ 50 | < 50 | – | – | – | – | – | – | – | – | – | – | –
50 | < 50 | Active | 50 | < 50 | COc1ccccc1CC(CC(=O)Cc1ccccc1)OC (stereo unspecified) | – | – | – | – | >= 50% | > 50% | > 150% | 2 | 2 | < 50 | 50 | ≥ 50 | – | – | –
– | – | – | – | – | Clc1cnc(Oc2ccc(Oc3ncc(Cl)cc3Cl)cc2)c(Cl)c1 | – | – | – | – | – | – | – | 2 | 2 | – | – | – | – | – | –
– | – | – | – | – | Clc1ccccc1C(c1ccccc1)(c1ccccc1)n1ccnc1 [CLOTRIMAZOLE] | – | – | – | – | – | – | – | – | – | – | – | – | – | – | 40
– | – | – | – | – | COc1ccc(C(c2ccc(OC)cc2)C(Cl)(Cl)Cl)cc1 [METHOXYCHLOR] | – | < 50 | ≥ 50 | – | – | >= 50% | >= 50% | – | – | < 50 | 50 | – | < 50 | ≥ 50 | 40

SMILES | inhibition at 10 µM [1] [%] | inhibition at 10 µM [2] [%] | Activity [6] | inhibition at 10 µM [7] [%] | inhibition at 10 µM [8] [%] | activity at 10 µM [3] [%] | activity at 10 µM [4] [%] | inhibition at 10 µM [5] [%] | activity at 10 µM [9] [%] | Activity [10] | Activity [11] | Activity [12] | fold induction at 1 µM [13] | fold induction at 10 µM [14] | inhibition at 10 µM [15] [%] | inhibition at 10 µM [16] [%] | inhibition at 10 µM [17] [%] | inhibition at 10 µM [18] [%] | inhibition at 10 µM [19] [%] | Activity [20] [%]
C[C@]12CC[C@@H](O)C[C@@H]1CC[C@@H]1[C@@H]2CC[C@]2(C)C=CC[C@@H]12 [ANDROSTENOL] | – | < 50 | – | – | – | < 50 | – | – | < 50 | >= 50% | – | – | – | – | – | – | ≥ 50 | < 50 | ≥ 50 | –
